≈ marks a conversion by molar mass, not a printed value.
Columns and labels:
[1] = tested on: Streptococcus pyogenes; test: Antibacterial activity against macrolide-resistant Streptococcus pyogenes 2094 harboring erm(A) gene after 5 passages following overnight incubation by agar dilution method
[2] = tested on: Streptococcus pyogenes; test: Antibacterial activity against macrolide-resistant Streptococcus pyogenes 2011 harboring mef(A) gene after 35 passages following overnight incubation by agar dilution method
[3] = tested on: Streptococcus pneumoniae; test: Antibacterial activity against macrolide-susceptible Streptococcus pneumoniae 1077 after 50 passages following overnight incubation by agar dilution method; assay type: functional
[4] = tested on: Streptococcus pneumoniae; test: Antibacterial activity against macrolide-resistant Streptococcus pneumoniae 3665 harboring mef(A) gene after 26 passages following overnight incubation by agar dilution method; assay type: functional
[5] = tested on: Streptococcus pneumoniae; test: Antibacterial activity against macrolide-resistant Streptococcus pneumoniae 1635 harboring erm(A) gene after 49 passages following overnight incubation by agar dilution method; assay type: functional
[6] = tested on: Streptococcus pneumoniae; test: Antibacterial activity against macrolide-resistant Streptococcus pneumoniae 2686 harboring mutation in L4 ribosomal protein after 14 passages following overnight incubation by agar dilution method; assay type: functional
[7] = tested on: Streptococcus pyogenes; test: Antibacterial activity against macrolide-resistant Streptococcus pyogenes 2094 harboring erm(A) gene after 6 passages following overnight incubation by agar dilution method
[8] = tested on: Streptococcus pneumoniae; test: Antibacterial activity against macrolide-resistant Streptococcus pneumoniae 1635 harboring erm(A) gene after 32 passages following overnight incubation by agar dilution method; assay type: functional
[9] = tested on: Streptococcus pneumoniae; test: Antibacterial activity against macrolide-resistant Streptococcus pneumoniae 2686 harboring mutation in L4 ribosomal protein after 22 passages following overnight incubation by agar dilution method; assay type: functional
[10] = tested on: Streptococcus pneumoniae; test: Antibacterial activity against macrolide-susceptible Streptococcus pneumoniae 7127 harboring S20N mutation in L4 ribosomal protein and A105V mutation in L22 ribosomal protein after 16 passages following overnight incubation by agar dilution method; assay type: functional
[11] = tested on: Streptococcus pneumoniae; test: Antibacterial activity against macrolide-resistant Streptococcus pneumoniae 1076 harboring erm(B) and mef(A) gene after 14 passages following overnight incubation by agar dilution method; assay type: functional
[12] = tested on: Streptococcus pneumoniae; test: Antibacterial activity against macrolide-resistant Streptococcus pneumoniae 2686 harboring mutation in L4 ribosomal protein after 25 passages following overnight incubation by […]; assay type: functional
Summary of the method: (§1)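 S. pneumoniae parental strains were passaged daily in subinhibitory drug concentrations in cation-adjusted Mueller-Hinton broth with 5% lysed horse blood. Each passage was seeded from the tube 1 to 2 dilutions below the MIC whose turbidity matched the growth control. MICs of resistant clones were measured by CLSI macrodilution. Parent and clone identity was confirmed by PFGE of SmaI-digested DNA.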

[13] = tested on: Streptococcus pneumoniae; test: Antibacterial activity against macrolide-susceptible Streptococcus pneumoniae 7127 harboring S20N mutation in L4 ribosomal protein and A105V mutation in L22 ribosomal protein after 38 passages following overnight incubation […]; assay type: functional
Summary of the method: as §1

[14] = tested on: Streptococcus pyogenes; test: Antibacterial activity against macrolide-resistant Streptococcus pyogenes 2368 harboring erm(B) gene after 6 passages following overnight incubation by agar dilution method
[15] = tested on: Streptococcus pyogenes; test: Antibacterial activity against macrolide-resistant Streptococcus pyogenes 2094 harboring erm(A) gene after 22 passages following overnight incubation by agar dilution method

SMILES: CC[C@H]1OC(=O)[C@H](C)[C@@H](O[C@H]2C[C@@](C)(OC)[C@@H](O)[C@H](C)O2)[C@H](C)[C@@H](O[C@@H]2O[C@H](C)C[C@H](N(C)C)[C@H]2O)[C@](C)(O)C[C@@H](C)CN(C)[C@H](C)[C@@H](O)[C@]1(C)O [AZITHROMYCIN]
- MIC [1]: > 64 µg/mL
- MIC [2]: 32 µg/mL (≈ 42.7 µM)

SMILES: CC[C@H]1OC(=O)[C@H](C)[C@@H](O[C@H]2C[C@@](C)(OC)[C@@H](O)[C@H](C)O2)[C@H](C)[C@@H](O[C@@H]2O[C@H](C)C[C@H](N(C)C)[C@H]2O)[C@](C)(OC)C[C@@H](C)C(=O)[C@H](C)[C@@H](O)[C@]1(C)O [CLARITHROMYCIN]
- MIC [3]: 8 ng/mL (≈ 0.0107 µM)
- MIC [4]: 16 µg/mL (≈ 21.4 µM)
- MIC [5]: > 64 µg/mL
- MIC [6]: > 64 µg/mL
- MIC [7]: > 64 µg/mL

SMILES: CC[C@H]1OC(=O)[C@@](C)(F)C(=O)[C@H](C)[C@@H](O[C@@H]2O[C@H](C)C[C@H](N(C)C)[C@H]2O)[C@](C)(OC)C[C@@H](C)C(=O)[C@H](C)[C@H]2N(CCCCn3cc(-c4cccc(N)c4)nn3)C(=O)O[C@]12C [SOLITHROMYCIN]
- MIC [8]: 0.06 µg/mL (≈ 0.071 µM)
- MIC [9]: 0.5 µg/mL (≈ 0.592 µM)
- MIC [10]: 0.125 µg/mL (≈ 0.148 µM)

SMILES: CC[C@H]1OC(=O)[C@H](C)C(=O)[C@H](C)[C@@H](O[C@@H]2O[C@H](C)C[C@H](N(C)C)[C@H]2O)[C@](C)(OC)C[C@@H](C)C(=O)[C@H](C)[C@H]2N(CCCCn3cnc(-c4cccnc4)c3)C(=O)O[C@]12C [TELITHROMYCIN]
- MIC [11]: > 64 µg/mL
- MIC [12]: 0.5 µg/mL (≈ 0.616 µM)
- MIC [13]: 0.06 µg/mL (≈ 0.0739 µM)
- MIC [14]: > 64 µg/mL
- MIC [15]: 0.25 µg/mL (≈ 0.308 µM)

From ChEMBL document CHEMBL1240350, “In vitro activity of CEM-101 against Streptococcus pneumoniae and Streptococcus pyogenes with defined macrolide resistance mechanisms” (Antimicrob Agents Chemother, 2010)
